Experimental findings from ChEMBL document CHEMBL1629532, “Design, synthesis, and structure-activity relationships of 3-ethynyl-1H-indazoles as inhibitors of the phosphatidylinositol 3-kinase signaling pathway” (J Med Chem, 2010) are described below.

For data set [1], the target named is T1, 3-phosphoinositide-dependent protein kinase 1 (Homo sapiens, UniProt O15530).
T1 sequence (O15530 whole entry): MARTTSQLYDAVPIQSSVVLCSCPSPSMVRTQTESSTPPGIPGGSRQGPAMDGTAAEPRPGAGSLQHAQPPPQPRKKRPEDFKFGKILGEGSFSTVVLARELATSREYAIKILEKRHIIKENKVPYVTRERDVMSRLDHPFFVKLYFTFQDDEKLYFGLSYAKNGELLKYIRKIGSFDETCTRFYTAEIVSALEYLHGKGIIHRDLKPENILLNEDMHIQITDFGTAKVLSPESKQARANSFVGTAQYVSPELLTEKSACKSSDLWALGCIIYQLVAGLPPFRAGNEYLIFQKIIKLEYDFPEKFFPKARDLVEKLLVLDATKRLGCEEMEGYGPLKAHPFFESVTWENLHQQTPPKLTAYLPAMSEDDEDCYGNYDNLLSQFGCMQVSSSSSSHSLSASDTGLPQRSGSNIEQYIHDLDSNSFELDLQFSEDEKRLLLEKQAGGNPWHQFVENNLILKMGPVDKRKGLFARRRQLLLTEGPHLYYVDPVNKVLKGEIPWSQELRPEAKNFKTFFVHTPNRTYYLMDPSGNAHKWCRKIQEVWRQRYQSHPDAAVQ
As to the kind of experiment: Inhibition of PDK1 by Z'-LYTE kinase activity assay.

The test system of another data set is PC-3. As to the kind of experiment: Growth inhibition of human PC3 cells after 72 hrs by ATPlite assay. Type of data set: functional. Particulars: PC-3, 72 h. Put shortly:
(§1)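 Cells seeded at about 3000 per well, grown 24 h, then given fresh medium and test compound in triplicate at 0.5 to 100µM in DMSO (0.5% final). Exposure 72 h at 37 °C, 5% CO₂. Viability measured by ATPlite luminescence and normalized to DMSO-treated controls. GI50 obtained by curve fitting. HeLa cultured in DMEM/10% FBS; MCF7, MDA-MB-231 and PC3 cultured in RPMI+GlutaMAX/10% FBS.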
On the technique in general: Cellular ATP, detected with luciferase, serves as a proxy for viable cell number.

The subject of a further data set is HeLa. As to the kind of experiment: Growth inhibition of human HeLa cells after 72 hrs by ATPlite assay. Type of data set: functional. Put shortly: as §1
The target of data set [2] is Phosphatidylinositol 4,5-bisphosphate 3-kinase catalytic subunit gamma isoform (Homo sapiens, UniProt P48736). The data set can be described thus: Inhibition of PI3Kgamma.
Phosphatidylinositol 4,5-bisphosphate 3-kinase catalytic subunit gamma isoform, sequence (P48736 whole entry, canonical isoform): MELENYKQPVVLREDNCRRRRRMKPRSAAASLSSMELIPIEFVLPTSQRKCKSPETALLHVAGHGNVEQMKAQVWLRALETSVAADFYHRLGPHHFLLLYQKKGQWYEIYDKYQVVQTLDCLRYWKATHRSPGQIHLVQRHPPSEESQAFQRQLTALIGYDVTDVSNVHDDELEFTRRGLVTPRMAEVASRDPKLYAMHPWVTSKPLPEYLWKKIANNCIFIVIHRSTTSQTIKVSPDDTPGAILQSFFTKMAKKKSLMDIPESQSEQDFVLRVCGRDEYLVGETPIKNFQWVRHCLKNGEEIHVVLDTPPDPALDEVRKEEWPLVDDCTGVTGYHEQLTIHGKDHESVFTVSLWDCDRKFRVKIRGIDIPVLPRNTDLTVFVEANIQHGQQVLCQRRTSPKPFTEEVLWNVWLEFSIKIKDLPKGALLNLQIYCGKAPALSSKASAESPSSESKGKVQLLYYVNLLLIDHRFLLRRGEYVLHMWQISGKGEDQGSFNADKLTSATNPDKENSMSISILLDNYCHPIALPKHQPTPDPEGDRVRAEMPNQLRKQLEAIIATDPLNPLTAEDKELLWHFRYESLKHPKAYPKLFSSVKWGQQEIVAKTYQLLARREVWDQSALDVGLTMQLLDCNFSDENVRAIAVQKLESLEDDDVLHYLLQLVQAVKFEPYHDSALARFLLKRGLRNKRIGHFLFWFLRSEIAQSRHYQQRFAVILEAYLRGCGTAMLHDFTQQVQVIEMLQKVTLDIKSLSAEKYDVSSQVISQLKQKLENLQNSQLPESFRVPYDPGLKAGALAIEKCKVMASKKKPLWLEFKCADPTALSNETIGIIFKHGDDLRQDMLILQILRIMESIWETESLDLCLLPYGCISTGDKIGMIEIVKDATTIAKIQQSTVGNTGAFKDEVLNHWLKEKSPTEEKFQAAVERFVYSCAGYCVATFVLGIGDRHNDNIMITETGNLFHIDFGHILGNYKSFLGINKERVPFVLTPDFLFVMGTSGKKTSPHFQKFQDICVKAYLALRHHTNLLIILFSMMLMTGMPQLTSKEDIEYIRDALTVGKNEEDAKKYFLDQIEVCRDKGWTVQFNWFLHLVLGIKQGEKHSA
A further data set concerns Plasma. As to the kind of experiment: Metabolic stability in rat plasma assessed as compound remaining at 1 uM after 60 mins by Lc/Ms method. To be noted: 1 h. Type of data set: ADME, cell-free. A digest of the protocol: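 Compound at 1 µM (2.5% DMSO final) in fresh rat plasma at 37 °C. Stopped at 0, 30 and 60 min with two volumes methanol plus internal standard, then LC-MS. Percent parent remaining relative to 0 min, from peak area ratios to internal standard. Duplicate runs, with a plasma-labile positive control.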

The target of data set [3] is RAC-alpha serine/threonine-protein kinase (Homo sapiens) (UniProt P31749). As to the kind of experiment: Inhibition of AKT1 by biochemical assay.
RAC-alpha serine/threonine-protein kinase (Homo sapiens), sequence (P31749 whole entry): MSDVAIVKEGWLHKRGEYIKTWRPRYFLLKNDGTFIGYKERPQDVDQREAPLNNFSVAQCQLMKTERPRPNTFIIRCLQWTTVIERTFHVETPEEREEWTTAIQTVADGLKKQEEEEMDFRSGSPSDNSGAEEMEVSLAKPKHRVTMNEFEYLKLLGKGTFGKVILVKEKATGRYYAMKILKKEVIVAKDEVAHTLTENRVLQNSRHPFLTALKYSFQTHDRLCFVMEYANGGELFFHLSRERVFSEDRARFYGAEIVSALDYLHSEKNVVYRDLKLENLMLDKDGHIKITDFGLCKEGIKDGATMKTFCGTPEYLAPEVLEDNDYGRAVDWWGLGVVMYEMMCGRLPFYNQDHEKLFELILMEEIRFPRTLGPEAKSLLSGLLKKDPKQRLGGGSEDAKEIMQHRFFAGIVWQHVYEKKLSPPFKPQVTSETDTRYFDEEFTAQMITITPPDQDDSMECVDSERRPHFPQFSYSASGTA
The next data set concerns U-87MG ATCC. The data set can be described thus: Growth inhibition of human U87 cells grown as spheroids assessed reduction in decrease in spheroid volumes reated consecutively for 6 days by hanging drop method. It counts as functional, cell-based. Put shortly:
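U87 glioblastoma spheroids formed by hanging drop, 200 cells per 20 µl drop, inverted for 5 days in a humidity chamber. Spheroids moved onto 1% low-melt agarose-coated wells. Compound or DMSO added every 24 h for 6 days. Volume (µm³) calculated from length and width measured with an optical micrometer. Four independent experiments.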

The nature of data set [4]: Inhibition of DNA-PK at 10 uM.
For data set [5], the target named is Receptor-type tyrosine-protein kinase FLT3 (Homo sapiens) (UniProt P36888). As to the kind of experiment: Inhibition of FLT3 at 10 uM.
Data set [6] addresses Serine/threonine-protein kinase haspin (Homo sapiens) (UniProt Q8TF76). The data set can be described thus: Inhibition of GSG2 at 10 uM.
Data set [7] has as its target Mitogen-activated protein kinase 9 (Homo sapiens) (UniProt P45984). The data set can be described thus: Inhibition of JNK2 at 10 uM.
For data set [8], the target named is Vascular endothelial growth factor receptor 2 (Homo sapiens) (UniProt P35968). The data set can be described thus: Inhibition of KDR at 10 uM.
Vascular endothelial growth factor receptor 2 (Homo sapiens), sequence (P35968 whole entry): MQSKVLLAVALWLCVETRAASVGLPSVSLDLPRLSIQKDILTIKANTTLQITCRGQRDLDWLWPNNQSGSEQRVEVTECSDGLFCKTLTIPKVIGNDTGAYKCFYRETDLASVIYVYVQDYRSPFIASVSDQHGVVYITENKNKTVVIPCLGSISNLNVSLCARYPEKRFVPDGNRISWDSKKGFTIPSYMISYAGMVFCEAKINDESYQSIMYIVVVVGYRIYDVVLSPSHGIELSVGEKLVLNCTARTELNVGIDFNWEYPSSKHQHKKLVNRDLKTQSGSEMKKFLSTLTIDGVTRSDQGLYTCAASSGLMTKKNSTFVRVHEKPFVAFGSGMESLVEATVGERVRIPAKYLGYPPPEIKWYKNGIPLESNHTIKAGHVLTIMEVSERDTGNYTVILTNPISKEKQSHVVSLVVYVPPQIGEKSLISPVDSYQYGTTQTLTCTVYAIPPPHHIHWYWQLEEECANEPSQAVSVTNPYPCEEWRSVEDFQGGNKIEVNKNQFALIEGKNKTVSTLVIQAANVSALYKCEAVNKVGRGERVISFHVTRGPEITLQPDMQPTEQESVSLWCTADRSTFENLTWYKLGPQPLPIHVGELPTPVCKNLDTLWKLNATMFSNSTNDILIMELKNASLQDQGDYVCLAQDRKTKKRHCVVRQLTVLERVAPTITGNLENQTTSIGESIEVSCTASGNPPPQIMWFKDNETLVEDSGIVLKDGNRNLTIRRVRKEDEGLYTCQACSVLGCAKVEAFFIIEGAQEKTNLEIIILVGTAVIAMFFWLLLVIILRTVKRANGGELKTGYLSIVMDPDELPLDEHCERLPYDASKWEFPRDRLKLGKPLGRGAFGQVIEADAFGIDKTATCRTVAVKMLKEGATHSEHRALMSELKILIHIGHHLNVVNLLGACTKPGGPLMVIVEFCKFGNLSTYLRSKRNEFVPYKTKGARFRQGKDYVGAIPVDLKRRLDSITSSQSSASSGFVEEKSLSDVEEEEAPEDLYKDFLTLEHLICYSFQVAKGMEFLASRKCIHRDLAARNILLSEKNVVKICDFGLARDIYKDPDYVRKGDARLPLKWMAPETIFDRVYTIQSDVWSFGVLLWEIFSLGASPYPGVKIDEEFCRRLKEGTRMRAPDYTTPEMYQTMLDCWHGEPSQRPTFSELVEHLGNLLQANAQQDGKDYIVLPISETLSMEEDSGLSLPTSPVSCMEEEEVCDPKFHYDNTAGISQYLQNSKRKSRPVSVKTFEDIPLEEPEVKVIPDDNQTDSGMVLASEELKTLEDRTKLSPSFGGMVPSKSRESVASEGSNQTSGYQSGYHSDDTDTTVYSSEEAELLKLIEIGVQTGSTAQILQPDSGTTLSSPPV
The target in data set [9] is Leucine-rich repeat serine/threonine-protein kinase 2 (Homo sapiens) (UniProt Q5S007). The data set can be described thus: Inhibition of LRKK2 at 10 uM.
For data set [10], the system named is Leucine-rich repeat serine/threonine-protein kinase 2 (Homo sapiens), Q5S007 [G2019S]. As to the kind of experiment: Inhibition of LRKK2 G2019S mutant at 10 uM.
In data set [11] the target is Muscle, skeletal receptor tyrosine-protein kinase (Homo sapiens) (UniProt O15146). The data set can be described thus: Inhibition of MUSK at 10 uM.
Muscle, skeletal receptor tyrosine-protein kinase (Homo sapiens), sequence (O15146 whole entry): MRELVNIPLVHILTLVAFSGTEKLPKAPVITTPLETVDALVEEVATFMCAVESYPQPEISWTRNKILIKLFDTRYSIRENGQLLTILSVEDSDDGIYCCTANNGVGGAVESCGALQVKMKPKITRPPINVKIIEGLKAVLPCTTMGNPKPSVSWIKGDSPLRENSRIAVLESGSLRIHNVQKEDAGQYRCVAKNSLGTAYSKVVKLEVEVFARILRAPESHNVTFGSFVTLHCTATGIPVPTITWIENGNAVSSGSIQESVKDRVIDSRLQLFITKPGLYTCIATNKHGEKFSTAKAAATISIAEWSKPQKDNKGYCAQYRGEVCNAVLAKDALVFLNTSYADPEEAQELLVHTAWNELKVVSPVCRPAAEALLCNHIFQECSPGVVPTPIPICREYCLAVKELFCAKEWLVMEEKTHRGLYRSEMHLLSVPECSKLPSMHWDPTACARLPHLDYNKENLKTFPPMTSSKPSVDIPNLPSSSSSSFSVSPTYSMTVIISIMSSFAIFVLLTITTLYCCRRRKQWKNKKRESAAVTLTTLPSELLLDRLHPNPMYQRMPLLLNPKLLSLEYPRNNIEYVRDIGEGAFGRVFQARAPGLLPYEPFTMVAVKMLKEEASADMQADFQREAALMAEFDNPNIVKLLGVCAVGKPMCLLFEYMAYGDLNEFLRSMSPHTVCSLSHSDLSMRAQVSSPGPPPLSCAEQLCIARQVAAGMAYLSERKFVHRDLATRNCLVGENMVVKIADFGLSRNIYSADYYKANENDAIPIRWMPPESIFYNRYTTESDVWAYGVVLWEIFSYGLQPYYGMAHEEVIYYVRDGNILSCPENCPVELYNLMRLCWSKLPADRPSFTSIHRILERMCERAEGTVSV
Data set [12] has as its target Myosin light chain kinase 2, skeletal/cardiac muscle (Homo sapiens) (UniProt Q9H1R3). The data set can be described thus: Inhibition of MYLK2 at 10 uM.
The subject of data set [13] is Platelet-derived growth factor receptor alpha (Homo sapiens), P16234 [T674I]. The data set can be described thus: Inhibition of PDGFRA T674I mutant at 10 uM.

For orientation: IC50 means the point on the concentration scale where inhibition reaches its midpoint. Broadly, the GI50 is the concentration that inhibits growth by half. A lower GI50 goes with more potent growth inhibition. As a reminder, the inhibition is the change of the read-out against control, counted positive when it falls.

The source made the active and inactive calls. The rule behind the calls is not given here.

Serine/threonine-protein kinase haspin (Homo sapiens), sequence (Q8TF76 whole entry): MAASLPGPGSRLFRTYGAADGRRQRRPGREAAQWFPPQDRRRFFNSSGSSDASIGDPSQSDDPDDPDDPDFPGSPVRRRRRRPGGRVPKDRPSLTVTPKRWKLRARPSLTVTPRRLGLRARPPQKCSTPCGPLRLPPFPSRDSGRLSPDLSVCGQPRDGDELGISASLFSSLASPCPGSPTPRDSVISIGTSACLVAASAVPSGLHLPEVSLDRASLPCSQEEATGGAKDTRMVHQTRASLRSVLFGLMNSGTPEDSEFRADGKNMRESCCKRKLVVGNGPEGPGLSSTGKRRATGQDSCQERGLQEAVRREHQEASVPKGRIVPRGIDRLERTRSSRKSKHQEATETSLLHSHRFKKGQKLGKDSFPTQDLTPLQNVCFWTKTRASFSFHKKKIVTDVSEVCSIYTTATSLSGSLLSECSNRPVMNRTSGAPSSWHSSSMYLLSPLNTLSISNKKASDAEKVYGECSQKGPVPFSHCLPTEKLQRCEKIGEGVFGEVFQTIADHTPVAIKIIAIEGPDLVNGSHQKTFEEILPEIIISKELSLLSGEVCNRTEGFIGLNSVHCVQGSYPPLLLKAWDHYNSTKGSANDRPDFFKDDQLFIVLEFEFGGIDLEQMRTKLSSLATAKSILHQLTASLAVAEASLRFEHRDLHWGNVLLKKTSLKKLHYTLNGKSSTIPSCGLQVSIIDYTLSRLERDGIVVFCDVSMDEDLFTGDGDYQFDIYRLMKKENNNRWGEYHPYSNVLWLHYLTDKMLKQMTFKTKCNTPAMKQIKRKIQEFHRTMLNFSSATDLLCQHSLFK
Mitogen-activated protein kinase 9 (Homo sapiens), sequence (P45984 whole entry, looked up): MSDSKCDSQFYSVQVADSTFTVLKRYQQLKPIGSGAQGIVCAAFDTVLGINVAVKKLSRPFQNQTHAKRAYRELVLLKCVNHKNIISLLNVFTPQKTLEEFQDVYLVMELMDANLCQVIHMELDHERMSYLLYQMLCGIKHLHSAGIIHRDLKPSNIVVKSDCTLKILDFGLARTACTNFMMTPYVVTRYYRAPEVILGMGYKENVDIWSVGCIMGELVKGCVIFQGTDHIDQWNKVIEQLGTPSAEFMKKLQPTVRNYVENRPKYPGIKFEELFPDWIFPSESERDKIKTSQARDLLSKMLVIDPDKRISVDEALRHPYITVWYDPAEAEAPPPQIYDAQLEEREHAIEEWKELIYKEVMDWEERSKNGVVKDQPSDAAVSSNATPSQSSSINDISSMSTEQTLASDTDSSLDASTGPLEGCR

Consider `C(#Cc1n[nH]c2ccccc12)c1ccncc1`, for which the IC50 was 3.87 µM in data set [1] and 40 µM in [2]. For the same compound, the GI50 amounted to 2.43 µM with PC-3 and 2.53 µM in the data set with HeLa. Also, in the data set on Plasma, the Stability was 97%. Further, the inhibition result in [3] is “inactive”. Besides, the “growth inhibition (GI)” value with U-87MG ATCC was “Active”. For the same compound, the inhibition in [4], in [5], in data set [6], in data set [7], in [8] and in [9] was greater than 50% each time. Also, the inhibition in [10], in data set [11], in [12] and in data set [13] was greater than 50% in each case.
